Experiment [1] relates to P. berghei sporozoites expressing luciferase. Particulars: 2.5 mg/kg; stated as known, no reference given; cited from earlier work.
The test system of experiment [2] is P. falciparum NF54 gametocytes. Kind of experiment: Gametocyte viability assay. The format is cell-based. Particulars: Plasmodium falciparum, NF54, 72 h, read-out: IC50, gametocyte viability. A digest of the protocol:
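NF54 stage III–V gametocytes came from cultures cleared of asexual parasites with 50 mM N-acetyl-D-glucosamine for 3 days, then purified on a discontinuous Percoll gradient. Viability was read by a modified pLDH assay with resazurin substrate after 72-hr exposure. The 9-point series (0.1 nM–1 μM, 0.5 log10 steps) ran in quadruplicate over 2 plates and 2 parasite batches. Controls were 1 μM DHA (MIN) and vehicle (MAX). IC50 came from four-parameter nonlinear regression.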

Experiment [3] relates to P. falciparum schizonts (Dd2), reinvasion of RBCs. Put plainly: Physical disruption/merozoite release assay. Particulars: ~5×IC50 imidazopyrazine or 1 μM E-64. The format is cell-based, Plasmodium falciparum.

For the compound `O=C1C(O)=C([C@H]2CC[C@H](c3ccc(Cl)cc3)CC2)C(=O)c2ccccc21` [ATQ, atovaquone], in experiment [1], the causal prophylactic protection is 100%.
In general, IC50 refers to the concentration that gives 50% inhibition. Consider `C[C@H]1[C@@H](O)O[C@@H]2O[C@@]3(C)CC[C@H]4[C@H](C)CC[C@@H]1[C@@]24OO3` [DHA, dihydroartemisinin], for which the IC50 in experiment [2] was 15.8 nM.
Consider `CC(C)C[C@H](NC(=O)[C@H]1O[C@@H]1C(=O)O)C(=O)NCCCCN=C(N)N` [E-64], for which the “reinvasion parasitemia after mechanical rupture of treated schizonts” value in experiment [3] is recorded as 2–3%.

The values above are taken from article PMC3940870 (Nature, 2013).
